The list is not random: actives were taken first. Their share in the collection is about 4.9%.
STAT3 activator = IL-6 driven STAT3 reporter potentiators, primary screen, U3A cells, luciferase, luminescence, MLSCN library | 190,000 tested, 0.91% active | IL-6 STAT3-luciferase reporter; 100% = signal with IL-6 EC80 alone | activation (% of control), % at 5.6 µM;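 active = activation above the screen-wide mean of compound activation plus 3 SD, cut at about 130% in these data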
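Material: STAT3-luciferase reporter U3A cells; Probe or stimulus: IL-6 (33 ng/mL); Incubation: compound pre-incubation 1 h before IL-6, then 6 h stimulation at 37 °C; Technique: luminescence from STAT3-driven luciferase reporter; Evaluation: % activation versus median of IL-6-stimulated wells; Controls: IL-6-only high control.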
FLuc inhib CS = firefly luciferase enzyme inhibitors, primary screen, artefact control for luciferase-based inhibitor screens, biochemical, luminescence, ATPLite; 10 min; Luciferin 4-monooxygenase (Photinus pyralis), P08659; 200,000 tested, 1.5% active; inhibition, % at 10 µM;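 active = inhibition above about 50% when tested at 10 µM, limit read from the data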
Target sequence (P08659 whole entry, looked up): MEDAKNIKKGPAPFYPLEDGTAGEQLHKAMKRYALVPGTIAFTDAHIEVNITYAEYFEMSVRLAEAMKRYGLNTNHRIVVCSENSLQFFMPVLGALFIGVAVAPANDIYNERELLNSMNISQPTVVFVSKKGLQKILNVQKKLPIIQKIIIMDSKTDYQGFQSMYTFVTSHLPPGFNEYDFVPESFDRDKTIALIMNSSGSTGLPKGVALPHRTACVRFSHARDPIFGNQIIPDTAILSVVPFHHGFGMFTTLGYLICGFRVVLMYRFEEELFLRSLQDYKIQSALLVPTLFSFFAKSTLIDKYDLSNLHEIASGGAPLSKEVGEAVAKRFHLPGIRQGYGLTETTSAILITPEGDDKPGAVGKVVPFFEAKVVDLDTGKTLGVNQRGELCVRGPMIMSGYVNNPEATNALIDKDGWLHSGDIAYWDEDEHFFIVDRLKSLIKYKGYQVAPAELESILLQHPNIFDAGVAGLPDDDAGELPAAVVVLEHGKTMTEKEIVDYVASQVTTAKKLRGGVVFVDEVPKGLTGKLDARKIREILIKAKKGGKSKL
STAT3 inh-1 = IL-6 driven STAT3 reporter inhibitors, primary screen, U3A cells, luciferase, luminescence, MLSCN library. IL-6 STAT3-luciferase reporter; host cell line lacks STAT1. inhibition, % at 5.5 µM. 190,000 tested, 0.89% active. AID 862, 2007;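 active = inhibition above the mean inhibition across all screened compounds plus 3 SD, cut at about 44% in these data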
STAT1 inh = STAT1 signaling inhibitors, primary screen, cell-based, HTS, luciferase reporter; NIH 3T3 STAT1-luciferase reporter, IFN-gamma, luminescence; inhibition, % at 5.5 µM; 200,000 tested, 0.35% active;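 active = inhibition above a set limit, the mean inhibition across all tested compounds plus 3 SD, cut at about 34% in these data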
STAT1 act = STAT1 signaling activators, primary screen, cell-based, HTS, luciferase reporter; NIH 3T3 STAT1-luciferase reporter, IFN-gamma, luminescence; 100% = IFN-gamma alone, no compound; activation (% of control), % at 5.5 µM; 200,000 tested, 2.6% active; AID 932, 2007;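 active = activation above the screen-wide mean activation plus 3 SD, cut at about 130% in these data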
FLuc stim CS = FLuc activators, initial screening, artefact control for FLuc-dependent activation tests, biochemical, ATPlite luminescence | ATPlite luciferase biochemical, 10 min; 0 = ATP-free wells, 1 = DMSO control | AID 1027, 2008 | Luciferin 4-monooxygenase (Photinus pyralis), P08659 | 200,000 tested, under 10 active | activation factor at 10 µM;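 active = luciferase activation factor, scaled between plate controls, of at least 2 with compound at 10 µM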
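Material: Luciferase/luciferin reagent mix; Doses: test compounds dosed from 2 mM stocks in 100% DMSO; Schedule: 10 min incubation after luciferase reagent addition, room temperature; Measured by: luminescence from luciferase reaction; Read-out: luminescence gain marking luciferase activators.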
STAT3 inh-2 = STAT3 reporter inhibitors, retest of hits, confirmation, U3A cells, luciferase, luminescence. shares compounds with STAT3 inh-1. IL-6 STAT3 luciferase reporter; cell line lacks STAT1. 1,200 tested, 45% active. inhibition, % at 5.7 µM;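 active = inhibition above the hit cutoff computed for the primary STAT3 screen, cut at about 44% in these data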
NFkB inh STAT3ct = NF-kB reporter inhibitors in human cells, confirmation, counter-screen for STAT3 inhibitor project, cell-based, HEK293T, luciferase, TNF-alpha stimulus; 1,200 tested, 36% active; inhibition, % at 5.7 µM; TNF-alpha induced; shares compounds with STAT3 inh-1;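 active = inhibition above the mean of solvent-only control wells plus 3 SD, cutoff set per campaign, cut at about 13% in these data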
STAT1 inh STAT3c = STAT1 reporter inhibitors, IFN-gamma induced, confirmation, counter-screen for STAT3 inhibitor project, cell-based, NIH 3T3, luciferase luminescence | inhibition, % at 5.7 µM | NIH 3T3 STAT1-luciferase reporter | shares compounds with STAT3 inh-1 | 1,200 tested, 27% active;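 active = inhibition above the mean plus 3 SD of solvent-only control wells, limit set per screening run, cut at about 16% in these data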
A number is an active result; - = inactive; . = not tested or not shown.

SMILES | STAT3 activator | FLuc inhib CS | STAT3 inh-1 | STAT1 inh | STAT1 act | FLuc stim CS | STAT3 inh-2 | NFkB inh STAT3ct | STAT1 inh STAT3c
CC1=NC(=O)C(N=Nc2cccc(C(=O)O)c2)N1c1ccccc1 (stereo not given) | - | 54 | 65 | - | - | - | - | 18 | -
Cc1ccnc(NC(=O)COc2ccccc2[N+](=O)[O-])c1 | - | 81 | 48 | - | - | - | - | - | -
CCN(CC)S(=O)(=O)c1ccc(N)cc1 | - | - | - | - | - | - | . | . | .
NC(=O)c1ccsc1NC(=O)CSc1ccccc1F | - | - | - | - | - | - | . | . | .
Cc1ccc(Nc2nc3c(c(=O)[nH]2)CCCC3)cc1 | - | - | - | - | - | - | . | . | .
CCN(CC)c1ccc(/C=C(\C#N)c2ccccn2)cc1 | - | 85 | 74 | - | - | - | 45 | 29 | -
Cc1ccccc1NC(=O)C(Cl)=C(Cl)Cl | - | - | - | - | - | - | . | . | .
COc1ccc(C(=O)Nc2ccc(-c3ccc(C)o3)cc2)cc1S(=O)(=O)N1CCOCC1 | - | - | 70.2 | - | - | - | 71.3 | 28.3 | -
COc1ccc(C(=O)N/N=C/c2cc3ccccc3[nH]c2=O)cc1 | - | - | - | - | - | - | . | . | .
O/C(=C\c1ccc2ccccc2n1)c1ccc(O)cc1O | - | 83 | 61 | - | - | - | - | - | -
Cc1cc(C(=O)CSc2nnc(-c3cccc(F)c3)n2N)c(C)n1Cc1ccc2c(c1)OCO2 | - | - | 47.0 | - | - | - | - | - | -
Nc1cc(-c2ccc(Br)cc2)nn1Cc1ccccc1 | - | - | 67 | - | - | - | 58 | - | -
COc1cccc(CN(C)C(=O)c2cc(COc3ccc4ncccc4c3)on2)c1 | - | - | 74 | 35 | - | - | 64 | 18 | 19
O=C(O)/C=C/c1nc(-c2ccccc2)n2ccccc12 | - | - | - | - | - | - | . | . | .
Cc1cccc(NC(=O)c2ccc(CN3CCN(Cc4ccccc4)CC3)cc2)c1 | - | - | 62.6 | - | - | - | 62.2 | 13.9 | -
O=c1[nH]c(Nc2nc3ccccc3o2)nc2c1CCCC2 | - | 69.6 | 69.4 | - | - | - | - | - | -
CC1Cc2ccccc2N1C1=CC(=O)CCC1 (stereo not given) | - | - | - | - | - | - | . | . | .
O=C(N/N=C/C(Br)=C\c1ccccc1)c1ccc2nc[nH]c2c1 | - | - | - | - | - | - | . | . | .
COc1ccc(/C=N/Nc2nc3ccccc3s2)cc1O | - | 83 | 60 | - | - | - | - | - | -
Cc1ccsc1/C=N\NC(=O)Cn1nnc2ccccc21 | - | - | - | - | - | - | . | . | .
O=C(O)C1=C(OCc2ccccc2)C(=O)NCC1 | - | - | - | - | - | - | . | . | .
CCc1sc(NC(=O)C(C)C)nc1-c1ccccc1 | - | - | - | - | - | - | . | . | .
N#Cc1ccccc1COc1ccc(/C=C/C(=O)O)cc1 | - | - | 48 | - | - | - | - | 16 | -
CCCCOc1ncnc2c1[nH]c1ccc(OC)cc12 | - | - | 45.9 | - | 137.3 | - | - | - | -

Bioassay records from PubChem.
